Reference: ChEMBL document CHEMBL4152233, “Design, synthesis and anthelmintic activity of 7-keto-sempervirol analogues” (Eur J Med Chem, 2018)
The source made the active and inactive calls.

Assays:
Schistosoma mansoni [1] = assay: Antischistosomal activity against female adult stage of Schistosoma mansoni assessed as tegumental disruption throughtout the whole body at 25 uM after 72 hrs by osmium tetroxide staining-based scanning electron microscopic method; type: functional, organism-based
[2] = Selectivity index, ratio of IC50 for MDBK cells to IC50 for antischistosomal activity against schistosomula of Schistosoma mansoni assessed as effect on parasite motility; type: toxicity; details: cattle, read-out: Ratio IC50
How it was run: (§1)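 Selectivity index was calculated as the CC50 from the HepG2 or MDBK MTT assay divided by the schistosomula phenotype or motility IC50 from the 72 hr image-based screen.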

Fasciola hepatica [3] = assay: Antifasciola activity against adult stage of Fasciola hepatica Italian assessed as effect on parasite motility after 72 hrs; type: functional, organism-based
[4] = Selectivity index, ratio of IC50 for human HepG2 cells to IC50 for newly excysted juveline stage of Fasciola hepatica Italian assessed as effect on parasite motility; type: toxicity; details: read-out: Ratio IC50
How it was run: (§2)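 Selectivity index was calculated as the CC50 from the HepG2 or MDBK MTT assay divided by the F. hepatica NEJ phenotype or motility IC50 from the 72 hr manual scoring assay.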

[5] = Cytotoxicity against human HepG2 cells after 24 hrs by MTT assay; type: cell-based
How it was run: (§3)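 Cells were grown to about 80% confluence (HepG2 in BME, MDBK in EMEM, each with 10% FBS). They were seeded at 2.5 x10^4 per well and rested 24 hr, then exposed 24 hr to compound at 100–0.01 µM (1.25% DMSO). Controls were DMSO and 1% Triton X-100. Viability was read by MTT, and CC50 came from dose-response curves run in triplicate.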

Fasciola hepatica [6] = assay: Antifasciola activity against immature stage of Fasciola hepatica Italian assessed as effect on parasite motility after 72 hrs; type: functional, organism-based
Fasciola hepatica [7] = assay: Antifasciola activity against immature stage of Fasciola hepatica Italian assessed as loss of spines on ventral surface at 13.3 uM after 72 hrs by osmium tetroxide staining-based scanning electron microscopic method; type: functional, organism-based
Schistosoma mansoni [8] = assay: Antischistosomal activity against adult stage of Schistosoma mansoni assessed as appearance of abnormal shaped eggs at 6.25 uM after 72 hrs by fluorescence microscopic method; type: functional, organism-based
How it was run: (§4)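 Adult worm pairs from infected MF-1 mice were cultured 72 hr at 37 °C, 5% CO2, in modified DMEM with 10% FCS. At 72 hr, eggs were collected from each well, counted, pelleted at 200 x g, fixed in 10% formaldehyde in PBS, and viewed under natural light and a GFP filter.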

Schistosoma mansoni [9] = assay: Antischistosomal activity against adult stage of Schistosoma mansoni assessed as effect on parasite motility up to 12.5 uM after 72 hrs by microscopic method; type: functional, organism-based
How it was run: (§5)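 Mice were infected percutaneously with 200 cercariae, and adults were recovered by portal perfusion at seven weeks. Three worm pairs per well in modified DMEM with 10% FCS were given compound at 50, 25, 12.5 and 6.25 µM final (0.3% DMSO) for 72 hr at 37 °C, 5% CO2. Controls were DMSO and auranofin. Worms were scored manually by microscopy at 24, 48 and 72 hr. Experiments were run in duplicate.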

[10] = Selectivity index, ratio of IC50 for human HepG2 cells to IC50 for antischistosomal activity against schistosomula of Schistosoma mansoni assessed as effect on parasite phenotype; type: toxicity; details: read-out: Ratio IC50; how it was run: as §1
Schistosoma mansoni [11] = assay: Antischistosomal activity against adult stage of Schistosoma mansoni at 50 uM after 24 to 72 hrs by microscopic method; type: functional, organism-based; how it was run: as §5
Schistosoma mansoni [12] = assay: Antischistosomal activity against male adult stage of Schistosoma mansoni assessed as loss of spinous tubercles natural shape at 25 uM after 72 hrs by osmium tetroxide staining-based scanning electron microscopic method; type: functional, organism-based
Schistosoma mansoni [13] = assay: Antischistosomal activity against schistosomula of Schistosoma mansoni assessed as effect on parasite motility by throughput high content image analysis; type: functional, organism-based
How it was run: (§6)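 Puerto Rican (NMRI) strain cercariae were mechanically transformed to schistosomula. About 120 larvae were co-cultured with compound for 72 hr at 37 °C, 5% CO2, at 0.625% DMSO final. Controls were DMSO and auranofin. Motility and phenotype were scored by automated image analysis, with a hit threshold of ≤-0.15 (phenotype) and ≤-0.35 (motility) in ≥70% of larvae. Runs were in duplicate, and IC50 was estimated from dose-response curves.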

[14] = Selectivity index, ratio of IC50 for MDBK cells to IC50 for newly excysted juveline stage of Fasciola hepatica Italian assessed as effect on parasite motility; type: toxicity; details: cattle, read-out: Ratio IC50; how it was run: as §2
[15] = Selectivity index, ratio of IC50 for MDBK cells to IC50 for newly excysted juveline stage of Fasciola hepatica Italian assessed as effect on parasite phenotype; type: toxicity; details: cattle, read-out: Ratio IC50; how it was run: as §2
[16] = Selectivity index, ratio of IC50 for MDBK cells to IC50 for antischistosomal activity against schistosomula of Schistosoma mansoni assessed as effect on parasite phenotype; type: toxicity; details: cattle, read-out: Ratio IC50; how it was run: as §1
Schistosoma mansoni [17] = assay: Antischistosomal activity against schistosomula of Schistosoma mansoni assessed as effect on parasite phenotype by throughput high content image analysis; type: functional, organism-based; how it was run: as §6
[18] = Selectivity index, ratio of IC50 for human HepG2 cells to IC50 for antischistosomal activity against schistosomula of Schistosoma mansoni assessed as effect on parasite motility; type: toxicity; details: read-out: Ratio IC50; how it was run: as §1
Fasciola hepatica [19] = assay: Antifasciola activity against immature stage of Fasciola hepatica Italian assessed as exposure of basal lamina at 13.3 uM after 72 hrs by osmium tetroxide staining-based scanning electron microscopic method; type: functional, organism-based
Schistosoma mansoni [20] = assay: Antischistosomal activity against male adult stage of Schistosoma mansoni assessed as tegumental disruption throughtout the whole body at 25 uM after 72 hrs by osmium tetroxide staining-based scanning electron microscopic method; type: functional, organism-based
Fasciola hepatica [21] = assay: Antifasciola activity against adult stage of Fasciola hepatica Italian assessed as decoration of ventral surface by swollen tegumantal ridges and smaller spines at 40 uM after 72 hrs by osmium tetroxide staining-based scanning electron microscopic method; type: functional, organism-based
Schistosoma mansoni [22] = assay: Antischistosomal activity against adult stage of Schistosoma mansoni assessed as appearance of smaller eggs at 6.25 uM after 72 hrs by fluorescence microscopic method; type: functional, organism-based; how it was run: as §4
[23] = Cytotoxicity against MDBK cells after 24 hrs by MTT assay; type: cell-based, Bos taurus; details: cattle; how it was run: as §3
Schistosoma mansoni [24] = assay: Antischistosomal activity against female adult stage of Schistosoma mansoni assessed as loss of spinous tubercles natural shape at 25 uM after 72 hrs by osmium tetroxide staining-based scanning electron microscopic method; type: functional, organism-based
Fasciola hepatica [25] = assay: Antifasciola activity against immature stage of Fasciola hepatica Italian assessed as sloughing of tegument at 13.3 uM after 72 hrs by osmium tetroxide staining-based scanning electron microscopic method; type: functional, organism-based
Schistosoma mansoni [26] = assay: Antischistosomal activity against adult stage of Schistosoma mansoni assessed as loss of lateral spine in eggs at 6.25 uM after 72 hrs by fluorescence microscopic method; type: functional, organism-based; how it was run: as §4
Schistosoma mansoni [27] = assay: Antischistosomal activity against schistosomula of Schistosoma mansoni at 10 uM by throughput high content image analysis; type: functional, organism-based; how it was run: as §6
[28] = Selectivity index, ratio of IC50 for human HepG2 cells to IC50 for newly excysted juveline stage of Fasciola hepatica Italian assessed as effect on parasite phenotype; type: toxicity; details: read-out: Ratio IC50; how it was run: as §2
Fasciola hepatica [29] = assay: Antifasciola activity against newly excysted juveline stage of Fasciola hepatica Italian assessed as effect on parasite motility after 72 hrs; type: functional, organism-based
How it was run: (§7)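 NEJs came from Italian-strain metacercariae, excysted either by pepsin/HCl or by needle rupture, then 1 hr in sodium tauroglycocholate. They were plated at 25 per well in RPMI-1640 with 1% FCS. Screening was at 25 and 12.5 µM, then titration from 10 to 0.625 µM (0.16% DMSO). Controls were DMSO and 10 µM triclabendazole. Motility and phenotype were scored at 72 hr, with IC50 from dose-response curves.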

Fasciola hepatica [30] = assay: Antifasciola activity against newly excysted juveline stage of Fasciola hepatica Italian assessed as effect on parasite phenotype after 72 hrs; type: functional, organism-based; how it was run: as §7
Schistosoma mansoni [31] = assay: Antischistosomal activity against schistosomula of Schistosoma mansoni at 1 uM by throughput high content image analysis; type: functional, organism-based
Schistosoma mansoni [32] = assay: Antischistosomal activity against schistosomula of Schistosoma mansoni at 25 uM by throughput high content image analysis; type: functional, organism-based; how it was run: as §6
Schistosoma mansoni [33] = assay: Antischistosomal activity against adult stage of Schistosoma mansoni assessed as irregular auto-fluorescence of eggs at 6.25 uM after 72 hrs by fluorescence microscopic method; type: functional, organism-based; how it was run: as §4
Schistosoma mansoni [34] = assay: Antischistosomal activity against adult stage of Schistosoma mansoni assessed as effect on parasite motility after 72 hrs by microscopic method; type: functional, organism-based; how it was run: as §5

IC50 (Fasciola hepatica [3]): 28.4 µM
IC50 (Fasciola hepatica [6]): 10.4 µM
IC50 (Schistosoma mansoni [13]): 6.3 µM
IC50 (Schistosoma mansoni [17]): 6.8 µM
IC50 (Fasciola hepatica [29]): 2.5 µM
IC50 (Fasciola hepatica [30]): 3.2 µM
IC50 (Schistosoma mansoni [34]): 19.9 µM
Structure (SMILES): CC1(C)CCC[C@]2(C)c3ccc(O)cc3CC[C@@H]12
Activity (Schistosoma mansoni [1]): Active
selectivity ratio [2]: 5.2
selectivity ratio [4]: 10.2
CC50 at 24 h [5]: 25.6 µM
Activity (Fasciola hepatica [7]): Active
Activity (Schistosoma mansoni [8]): Active
Activity (Schistosoma mansoni [9]): Active
selectivity ratio [10]: 3.8
Activity (Schistosoma mansoni [11]): Active
Activity (Schistosoma mansoni [12]): Active
selectivity ratio [14]: 13
selectivity ratio [15]: 10.2
selectivity ratio [16]: 4.8
selectivity ratio [18]: 4.1
Activity (Fasciola hepatica [19]): Active
Activity (Schistosoma mansoni [20]): Active
Activity (Fasciola hepatica [21]): Active
Activity (Schistosoma mansoni [22]): Active
CC50 at 24 h [23]: 32.5 µM
Activity (Schistosoma mansoni [24]): Active
Activity (Fasciola hepatica [25]): Active
Activity (Schistosoma mansoni [26]): Active
Activity (Schistosoma mansoni [27]): Active
selectivity ratio [28]: 8
Activity (Schistosoma mansoni [31]): inactive
Activity (Schistosoma mansoni [32]): Active
Activity (Schistosoma mansoni [33]): Active
